# How the values were obtained:
# Sporothrix schenckii = assay: Antifungal activity against Sporothrix schenckii after 72 hrs by broth microdilution method; assay type: functional
# Outline: (§1)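 NCCLS broth microdilution in MOPS-buffered RPMI 1640, 96-well plates. Inoculum 1-5 × 10^3 cells/mL, moist chamber, 35 °C. Absorbance at 492 nm read at 48 h (C. albicans, C. parapsilosis), 72 h (C. neoformans, S. schenckii, A. fumigatus) or 96 h (T. mentagrophytes). MIC defined as 90% growth inhibition versus growth control.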
# Candida albicans = assay: Antifungal activity against Candida albicans after 48 hrs by broth microdilution method; assay type: functional; outline: as §1
# Candida parapsilosis = assay: Antifungal activity against Candida parapsilosis ATCC 22019 after 48 hrs by broth microdilution method; assay type: functional; details: Lodderomyces parapsilosis, ATCC 22019, 48 h; outline: as §1
# Cryptococcus neoformans = assay: Antifungal activity against Cryptococcus neoformans after 72 hrs by broth microdilution method; assay type: functional; outline: as §1
# [1] = system: Trichophyton mentagrophytes; assay: Antifungal activity against Trichophyton mentagrophytes after 96 hrs by broth microdilution method; assay type: functional; outline: as §1
# Aspergillus fumigatus = assay: Antifungal activity against Aspergillus fumigatus after 72 hrs by broth microdilution method; assay type: functional; outline: as §1
# Klebsiella pneumoniae = assay: Antibacterial activity against Klebsiella pneumoniae ATCC 27736 after 24 hrs by broth microdilution method; assay type: functional; details: ATCC 27736, 24 h
# Outline: (§2)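 NCCLS broth microdilution in Mueller-Hinton broth, 96-well plates. Initial inoculum 1-5 × 10^3 cells/mL. Incubated in a moist chamber at 35 °C for 24 h, then absorbance read at 492 nm. MIC taken as the concentration giving 90% growth inhibition relative to the growth control.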
# Pseudomonas aeruginosa = assay: Antibacterial activity against Pseudomonas aeruginosa ATCC BAA-427 after 24 hrs by broth microdilution method; assay type: functional; details: ATCC BAA-427, 24 h; outline: as §2
# Staphylococcus aureus = assay: Antibacterial activity against Staphylococcus aureus ATCC 25923 after 24 hrs by broth microdilution method; assay type: functional; details: ATCC 25923, 24 h; outline: as §2
# Escherichia coli = assay: Antibacterial activity against Escherichia coli ATCC 9637 after 24 hrs by broth microdilution method; assay type: functional; details: ATCC 9637, 24 h; outline: as §2
# [2] = Cytotoxicity against mouse L929 cells assessed as cell viability at 6.25 to 50 ug/ml after 24 hrs by MTT assay; assay type: cell-based; details: read-out: Activity
# L929 [3] = assay: Cytotoxicity against mouse L929 cells assessed as morphological changes at 6.25 to 50 ug/ml using Giemsa staining by phase contrast microscopy analysis; assay type: cell-based
# Outline: (§3)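 L929 fibroblasts in serum-free RPMI exposed to compound for 24 h. Wells fixed, Giemsa-stained 30 min at 37 °C, washed with PBS, air-dried. Morphology inspected by phase contrast microscopy against untreated control wells.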
# L929 [4] = assay: Cytotoxicity against mouse L929 cells assessed as morphological changes at 0.39 to 1.56 ug/ml using Giemsa staining by phase contrast microscopy analysis; assay type: cell-based; outline: as §3
Compound,MIC (Sporothrix schenckii) [µg/mL],MIC (Candida albicans) [µg/mL],MIC (Candida parapsilosis) [µg/mL],MIC (Cryptococcus neoformans) [µg/mL],MIC [1] [µg/mL],MIC (Aspergillus fumigatus) [µg/mL],MIC (Klebsiella pneumoniae) [µg/mL],MIC (Pseudomonas aeruginosa) [µg/mL],MIC (Staphylococcus aureus) [µg/mL],MIC (Escherichia coli) [µg/mL],viability at 24 h [2] [%],Activity (L929 [3]),Activity (L929 [4])
O=C1C(O)=C(Sc2ccccc2)C(=O)C(Sc2ccccc2)=C1Sc1ccccc1,50,12.5,12.5,12.5,50,> 50,> 50,> 50,> 50,> 50,,,
CC1(C)S[C@@H]2[C@H](NC(=O)[C@H](N)c3ccccc3)C(=O)N2[C@H]1C(=O)O [AMPICILLIN],,,,,,,> 50,> 50,12.5,12.5,,,
O=C1C(O)=C(Sc2cccc3ccccc23)C(=O)C(Sc2cccc3ccccc23)=C1Sc1cccc2ccccc12,> 50,25,25,25,50,> 50,> 50,> 50,> 50,> 50,,,
CN1CCN(C2=C(Cl)C(=O)C(N3CCN(C)CC3)=C(Cl)C2=O)CC1,1.56,6.25,6.25,1.56,0.78,12.5,6.25,> 50,6.25,6.25,> 90,Toxic,Non-toxic

# The next lines start with results.
MIC (Sporothrix schenckii) [µg/mL],MIC (Candida albicans) [µg/mL],MIC (Candida parapsilosis) [µg/mL],MIC (Cryptococcus neoformans) [µg/mL],MIC [1] [µg/mL],MIC (Aspergillus fumigatus) [µg/mL],MIC (Klebsiella pneumoniae) [µg/mL],MIC (Pseudomonas aeruginosa) [µg/mL],MIC (Staphylococcus aureus) [µg/mL],MIC (Escherichia coli) [µg/mL],Compound,viability at 24 h [2] [%],Activity (L929 [3]),Activity (L929 [4])
4,0.25,1,0.25,2,8,,,,,Clc1ccccc1C(c1ccccc1)(c1ccccc1)n1ccnc1 [CLOTRIMAZOLE],,,
50,25,50,25,50,> 50,> 50,> 50,> 50,> 50,O=C1C=C(Sc2ccccc2)C(=O)C=C1Sc1ccccc1,,,
> 50,25,25,50,50,> 50,> 50,> 50,> 50,> 50,CCOC(=O)CC(SC1=C(SC(CC(=O)OCC)C(=O)OCC)C(=O)C(SC(CC(=O)OCC)C(=O)OCC)=C(SC(CC(=O)OCC)C(=O)OCC)C1=O)C(=O)OCC (stereo not drawn),,,
> 50,25,25,50,50,> 50,> 50,> 50,50,> 50,CCOC(=O)CSC1=C(SCC(=O)OCC)C(=O)C(SCC(=O)OCC)=C(SCC(=O)OCC)C1=O,,,
> 50,25,50,25,50,> 50,> 50,> 50,> 50,> 50,O=C1C(Cl)=C(N2CCCC2)C(=O)C(Cl)=C1N1CCCC1,,,
> 50,12.5,25,25,50,> 50,> 50,> 50,> 50,> 50,Cc1ccc(SC2=C(O)C(=O)C(Sc3ccc(C)cc3)=C(Sc3ccc(C)cc3)C2=O)cc1,,,
12.5,12.5,12.5,12.5,6.25,> 50,> 50,> 50,25,> 50,O=C1C(Cl)=C(N2CCOCC2)C(=O)C(Cl)=C1N1CCOCC1,,,

# From ChEMBL document CHEMBL2086245, “Micelles catalyzed chemo- and regio-selective one pot and one step synthesis of 2,3,5,6-tetrakis(alkyl and arylsulfanyl)-1,4-benzoquinones and 2,5-diaminosubstituted-1,4-benzoquinones "In-Water" and their biological evaluation as antibacterial and antifungal agents” (Eur J Med Chem, 2012)
